Measured values taken from PubChem BioAssay AID1899 (The Scripps Research Institute Molecular Screening Center, 2009).
Hit rate of the full screen: of about 300,000 compounds, about 1,000 (0.33%) were called active. The entries come from a sample that favours actives as a whole. A number with no mark means an inactive call.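 Rule for the calls: active = inhibition above the mean of all tested compounds plus 3 SD, set per screening campaign (cut at about 45% in these data); inactive = the rest.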

Tested on: HCV core protein (residues 1-106) dimerization
Assay: blockers of core106 self-association – biochemical, TR-FRET, high-throughput, primary screen (AID 1899)
Details: TR-FRET GST/Flag-core106 dimerization, 1536-well; at 5 µM; hits give high values
Summary of the method: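 System: GST/Flag-tagged HCV core106 proteins. Incubation: compound-protein-antibody incubation 4 h at 22.5 °C. Technique: HTRF with 340 nm excitation, 617/671 nm emission. Medium: KF-containing HEPES buffer, pH 7.45, DTT, CHAPS, BSA. Read-out: inhibition (%) from 671 over 617 nm ratio. Also added: Eu(K)-anti-GST 90 ng/mL plus XL665-anti-Flag 1 µg/mL.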

For `CCOc1ccccc1NC(=O)Cn1nnc(C(=O)NCc2cccs2)c1N`, which inhibition is on record?
The inhibition was -5.57%.

For `CC1=C(/C=C/C(C)=C/C=C/C(C)=C/C=C/C=C(C)/C=C/C=C(C)/C=C/C2=C(C)CCCC2(C)C)C(C)(C)CCC1`, which inhibition is on record?
The inhibition was 69.5% (active).

With `COC(=O)c1cc(-c2cccs2)nc2ccccc12` as the molecule, how does the inhibition read?
Its inhibition is 3.48%.

`COCCN1C=C2C(=O)C(C)(OC(=O)C3CCCC3)C(=O)C=C2C=C1c1ccsc1` (centres undefined) was tested. Which inhibition did it give?
The inhibition was -6.55%.

Which inhibition does the source give for `O=C(NNC(=S)NC(=O)c1cn(-c2ccccc2)nc1-c1ccccc1)c1ccncc1` here?
The inhibition was -3.87%.

For `Cc1ccc(/C=N/NC(=O)COc2ccccc2-c2ccccc2)cc1`, which inhibition is on record?
The inhibition was -1.07%.

Which inhibition does the source give for `Cc1ccc(S(=O)Cc2ccc(C(=O)N3CCN(C4CCCCC4)CC3)o2)cc1` (centres undefined) here?
The inhibition was 2.42%.

`O=C(N=C1SC2CS(=O)(=O)CC2N1c1cc(Cl)ccc1Cl)C1CC1` (centres undefined) was tested. Which inhibition did it give?
The inhibition was -2.57%.

Which inhibition does the source give for `CCCCC1=CC2=CC(=O)C(C)(OC(=O)CC)C(=O)C2=CN1CCCOC(C)C` (centres undefined) here?
The inhibition was 2.27%.

For `CC(C)=CCc1c(O)c(CC=C(C)C)c2occ(-c3ccc(O)cc3)c(=O)c2c1O`, which inhibition is on record?
The inhibition was -3.16%.

How did the inhibition turn out when `CCOC(=O)C1=C(C)NC(C)=C(C(=O)OCC)C1C1=COCCO1` was run?
The inhibition was -7.86%.

For `O=C(Nc1ccc(-n2ccnc2P(=O)(O)c2ccccc2)cc1)c1ccccc1Br`, which inhibition is on record?
The inhibition was 3.36%.

For `C=CCOc1ccc(Cl)cc1CNCCCN1CCOCC1`, which inhibition is on record?
Its inhibition is 12.2%.

Which inhibition does the source give for `O=C(Cc1ccc(S(=O)(=O)N2CCCC2)s1)NC1CCCCCC1` here?
Its inhibition is 48% (active).

`CC(c1ccco1)N(C(=O)c1ccc(S(=O)(=O)N2CCCCC2)cc1)c1ccccn1` (centres undefined) was tested. Which inhibition did it give?
Its inhibition is -1.02%.

Which inhibition does the source give for `Nc1nc(O)c(CC(=O)O)s1` here?
Its inhibition is -10.1%.

`O=c1[nH]c(SCc2ccccc2)nnc1-c1ccccc1` was tested. Which inhibition did it give?
The inhibition was 4.19%.

`CCn1cc(C(=O)N2CC(C)CC(C)C2)c(=O)c2cc(S(=O)(=O)N3CCCC3)ccc21` (centres undefined) was tested. Which inhibition did it give?
The inhibition was -3.07%.

For `CS(=O)(=O)c1ccc2c(c1)SC1=NC(=O)/C(=C/c3ccco3)C(=N)N12`, which inhibition is on record?
Its inhibition is 79.4% (active).

Which inhibition does the source give for `c1ccc(CSc2nnc(-c3ccco3)c(-c3ccco3)n2)cc1` here?
The inhibition was 63.8% (active).

With `COc1ccc2oc(=O)c(C(=O)NCc3ccccn3)cc2c1` as the molecule, how does the inhibition read?
The inhibition was -1.18%.

For `COc1ccc2nc(SCc3ccccc3)nc(C)c2c1`, which inhibition is on record?
The inhibition was -8.86%.

Which inhibition does the source give for `CCC(Cc1ccccc1)NS(=O)(=O)c1ccc2c(c1)NC(=O)CS2` (centres undefined) here?
Its inhibition is 6.21%.

With `CC1(c2nnc(-c3ccncc3)o2)CC(c2cccnc2)=NO1` (centres undefined) as the molecule, how does the inhibition read?
The inhibition was 1.13%.

For `Cc1ccc(-c2cc(C(=O)N/N=C/C=C/c3ccco3)c3ccccc3n2)cc1C`, which inhibition is on record?
Its inhibition is 68.2% (active).

How did the inhibition turn out when `Cc1cc2c(cc1C)N(C(=O)CN1C(=O)c3ccccc3C1=O)C(C)(C)c1ssc(=S)c1-2` was run?
The inhibition was 20.8%.

How did the inhibition turn out when `CCOc1ccc(NC(=O)c2ccc(NC(=O)COC(=O)c3ccc(NC(=O)CC#N)cc3)cc2)cc1` was run?
The inhibition was 62.4% (active).

With `CCOc1ccc(C(=O)NC(=S)Nc2ccc(N3CCOCC3)c(Cl)c2)cc1[N+](=O)[O-]` as the molecule, how does the inhibition read?
The inhibition was 15.3%.

For `Cc1cc(C)n(CCNC(=O)CC2C(=O)NCCN2Cc2ccc(C)o2)n1` (centres undefined), which inhibition is on record?
The inhibition was 2.72%.

`CNC(=O)COC(=O)c1cc(-c2ccc(OC)cc2)nc2ccccc12` was tested. Which inhibition did it give?
The inhibition was 0.09%.

How did the inhibition turn out when `Cc1ccc(S(=O)(=O)N2CCC(C(=O)NCC3CCCO3)CC2)cc1` (centres undefined) was run?
Its inhibition is 4.25%.

Which inhibition does the source give for `O=C(c1ccccc1)N1CCN(C(=O)c2cc3nc(-c4ccccc4)cc(C(F)(F)F)n3n2)CC1` here?
The inhibition was -5.71%.

With `Cc1cccc(C2=N/C(=C/c3cccs3)C(=O)O2)c1` as the molecule, how does the inhibition read?
Its inhibition is 2.89%.

With `O=C(Cc1coc2ccc3ccccc3c12)NCc1cccs1` as the molecule, how does the inhibition read?
Its inhibition is 10.5%.

How did the inhibition turn out when `CN1/C(=c2/s/c(=C3/C(=O)N(c4ccccc4)NC3=Nc3ccccc3)n(C)c2=O)C(C)(C)c2ccccc21` was run?
The inhibition was 21.6%.

For `Cc1c(-c2cccc(Cl)c2)nc2ccccc2c1C(=O)OCC(=O)N(C)C1CCS(=O)(=O)C1` (centres undefined), which inhibition is on record?
The inhibition was 1.86%.

With `O=C(CCCN1C(=O)/C(=C\c2ccccc2)SC1=S)Nc1ccccc1O` as the molecule, how does the inhibition read?
The inhibition was 1.56%.

How did the inhibition turn out when `COC(=O)C1=C(C)NC2=C(C(=O)c3ccccc32)C1c1ccc(-c2ccc(C(=O)O)cc2)o1` (centres undefined) was run?
The inhibition was 5.77%.

Which inhibition does the source give for `COc1ccc(S(=O)(=O)N/N=C\c2ccc(OC)c(COc3ccc(C)cc3[N+](=O)[O-])c2)cc1` here?
Its inhibition is 56% (active).

How did the inhibition turn out when `COc1ccc(NC(=O)c2ccccc2CC[N+](=O)[O-])cc1` was run?
The inhibition was 1.6%.

With `COc1ccc2c(c1)C(c1cccs1)=NNC(c1cccnc1)=N2` as the molecule, how does the inhibition read?
The inhibition was 48.7% (active).

Which inhibition does the source give for `COc1ccc(NC(=O)CCNC(=O)Cn2ccc3ccccc3c2=O)c(OC)c1` here?
The inhibition was -5.48%.

With `COc1ccc(C(=O)COC(=O)Cn2cnc3c2c(=O)n(C)c(=O)n3C)c(OC)c1` as the molecule, how does the inhibition read?
The inhibition was -0.66%.

Which inhibition does the source give for `O=C(O)CCCC(=O)N1N=C(c2ccco2)CC1c1ccco1` (centres undefined) here?
Its inhibition is -3.41%.

With `O=C(C1CCCN(S(=O)(=O)c2ccccc2)C1)N1CCN(c2ccc(F)cc2)CC1` (centres undefined) as the molecule, how does the inhibition read?
Its inhibition is -13.8%.

Which inhibition does the source give for `Cn1cncc1COC(=O)c1ccc(Cl)cc1` here?
The inhibition was 1.11%.

`COc1ccc(OC)c(CNC(=O)c2cc(=O)[nH]c3ccc(S(=O)(=O)N4CCCC4)cc23)c1` was tested. Which inhibition did it give?
The inhibition was 0.99%.

With `COc1ccc(/C=C/C(=O)NC(=S)N2CCCC(C(N)=O)C2)cc1` (centres undefined) as the molecule, how does the inhibition read?
The inhibition was -10.7%.

With `COc1cccc2c(C)c(C(=O)O)[nH]c12` as the molecule, how does the inhibition read?
The inhibition was 52.9% (active).

For `O=C(Nc1ccccc1C(=O)N1CCCCC1)c1ccco1`, which inhibition is on record?
The inhibition was -1.76%.

With `CC(C)C(C)(C#N)NC(=O)CSc1nc2scc(-c3ccccc3)c2c(=O)[nH]1` (centres undefined) as the molecule, how does the inhibition read?
The inhibition was 13.3%.

With `O=C(CN1CCN(S(=O)(=O)/C=C/c2ccccc2)CC1)Nc1ccc(N2CCOCC2)cc1` as the molecule, how does the inhibition read?
Its inhibition is 2.85%.

For `Cc1ccccc1NC(=O)CN1C(=O)N/C(=C\c2cccn2-c2cccc(C(=O)O)c2)C1=O`, which inhibition is on record?
Its inhibition is -4.12%.

With `C=CCOC(=O)C1=C(C)OC(N)=C(C#N)C1c1ccc(F)cc1` (centres undefined) as the molecule, how does the inhibition read?
Its inhibition is -4.37%.

For `O=c1nc2s/c(=C\c3ccco3)c(=O)n2nc1Cc1ccccc1`, which inhibition is on record?
The inhibition was 22.3%.

With `CSC1=N/C(=C\C=C\c2cccs2)C(=O)S1` as the molecule, how does the inhibition read?
The inhibition was 60.2% (active).

How did the inhibition turn out when `Cc1ccc(C)c(OCCC(=O)Nc2cccc(S(=O)(=O)N3CCCC3)c2)c1` was run?
Its inhibition is -2.89%.

Which inhibition does the source give for `COc1cccc(OC)c1CN(C)C(=O)c1cnccc1C(F)(F)F` here?
The inhibition was -2.76%.

`Cc1nc2c(c(C)nn2-c2ccccc2)c(C)c1C` was tested. Which inhibition did it give?
The inhibition was -4.33%.

For `CC(C)c1ccc(N2CC(C(=O)Nc3nccs3)CC2=O)cc1` (centres undefined), which inhibition is on record?
Its inhibition is 3.92%.

`CCCCCCCCCCCCCCCC(=O)OC/C=C(C)/C=C/C=C(C)/C=C/C1=C(C)CCCC1(C)C` was tested. Which inhibition did it give?
Its inhibition is 2.75%.

`Cc1ccc(C(=O)N/C(=C\c2cn(S(=O)(=O)N(C)C)c3ccccc23)C(=O)N2CCCC2)cc1` was tested. Which inhibition did it give?
The inhibition was 15.1%.

How did the inhibition turn out when `CN(C)c1ccc(C(=S)N2CCN(C(=S)Nc3ccc(Cl)cc3)CC2)cc1` was run?
Its inhibition is 13%.

Which inhibition does the source give for `N#CC1=C(N)Oc2c(ccc3cccnc23)C1c1ccncc1` (centres undefined) here?
Its inhibition is 3.58%.

With `COc1cccc(OCc2cc(/C=N/NC(=O)c3nc(Cl)c(Cl)c(N)c3Cl)ccc2OC)c1` as the molecule, how does the inhibition read?
The inhibition was 58.9% (active).

`COCCNC(=O)Nc1ccc2nc(-c3ccco3)c(-c3ccco3)nc2c1` was tested. Which inhibition did it give?
Its inhibition is 83.7% (active).

Which inhibition does the source give for `COC(=O)CCCC1=CC2=CC(=O)C(C)(OC(=O)c3cccs3)C(=O)C2=CN1c1cccc(C#N)c1` (centres undefined) here?
Its inhibition is 47.4% (active).

`Cn1cc(-c2ccccc2)cc(C#N)c1=O` was tested. Which inhibition did it give?
Its inhibition is 7.52%.

`Cc1ccc(NC(=O)c2cc(-c3ccc(C)o3)nc3ccccc23)nc1` was tested. Which inhibition did it give?
Its inhibition is 49.3% (active).

How did the inhibition turn out when `Cc1ccc(C(=O)O)cc1-c1ccc(/C=C2\SC(=O)N(CC(=O)Nc3ccc4c(c3)OCO4)C2=O)o1` was run?
Its inhibition is 4.8%.

How did the inhibition turn out when `COc1ccc(OC)c(NC(=O)Cc2cccs2)c1` was run?
Its inhibition is 14.6%.

`COc1ccc2c(CC(=O)OCC(=O)NC(N)=O)coc2c1` was tested. Which inhibition did it give?
Its inhibition is -9.08%.

Which inhibition does the source give for `C=CCC(Nc1ccccc1)c1cccc(OC)c1OC` (centres undefined) here?
Its inhibition is 2.92%.

Which inhibition does the source give for `CCOC(=O)C1CSC(CC(=O)Nc2ccc(OCC)cc2)C(=O)N1` (centres undefined) here?
The inhibition was -5.22%.
